Source: ChEMBL document CHEMBL1165965, “Synthesis and structure-activity relationships of 1,2,3,4-tetrahydropyrido[2,3-b]pyrazines as potent and selective inhibitors of the anaplastic lymphoma kinase” (Bioorg Med Chem, 2010)

Tests used:
[1] = biological target: Mitogen-activated protein kinase 11 (Homo sapiens) (UniProt Q15759); assay: Inhibition of p38-beta at 1 uM
[2] = biological target: Dual specificity mitogen-activated protein kinase kinase 2 (Homo sapiens) (UniProt P36507); assay: Inhibition of MEK2 at 1 uM
Chain of Dual specificity mitogen-activated protein kinase kinase 2 (Homo sapiens) (P36507 whole entry): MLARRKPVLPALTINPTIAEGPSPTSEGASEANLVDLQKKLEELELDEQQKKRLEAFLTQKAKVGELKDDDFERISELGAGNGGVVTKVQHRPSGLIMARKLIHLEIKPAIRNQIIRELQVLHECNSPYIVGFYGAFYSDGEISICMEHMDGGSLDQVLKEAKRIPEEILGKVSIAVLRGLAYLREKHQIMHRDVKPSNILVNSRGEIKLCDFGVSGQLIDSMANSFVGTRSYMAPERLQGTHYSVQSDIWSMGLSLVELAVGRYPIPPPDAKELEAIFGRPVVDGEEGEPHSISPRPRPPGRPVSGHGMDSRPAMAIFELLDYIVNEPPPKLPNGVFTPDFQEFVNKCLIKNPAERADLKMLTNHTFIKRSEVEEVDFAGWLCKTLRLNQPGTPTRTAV

[3] = biological target: Casein kinase II subunit alpha (Homo sapiens) (UniProt P68400); assay: Inhibition of CSNK2A1 at 1 uM
Chain of Casein kinase II subunit alpha (Homo sapiens) (P68400 whole entry, looked up): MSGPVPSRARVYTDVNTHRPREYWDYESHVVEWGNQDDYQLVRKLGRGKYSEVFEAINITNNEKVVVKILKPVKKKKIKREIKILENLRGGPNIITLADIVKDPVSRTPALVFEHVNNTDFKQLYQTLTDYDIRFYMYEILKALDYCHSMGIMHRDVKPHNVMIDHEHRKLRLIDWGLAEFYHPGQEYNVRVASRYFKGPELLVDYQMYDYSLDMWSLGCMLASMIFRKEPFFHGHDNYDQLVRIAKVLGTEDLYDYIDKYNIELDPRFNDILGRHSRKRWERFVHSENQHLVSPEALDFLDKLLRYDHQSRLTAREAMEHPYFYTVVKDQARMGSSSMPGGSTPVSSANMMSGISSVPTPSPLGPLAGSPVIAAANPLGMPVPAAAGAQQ
Method in brief: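 Single-concentration screen using Ambit Bioscience KINOMEscan technology across a panel of 250–400 kinases. Per-kinase inhibition from this screen was summarized as S(90), the fraction of kinases inhibited by more than 90%.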

[4] = test system: Proto-oncogene tyrosine-protein kinase receptor Ret (Homo sapiens), P07949 [V804M]; assay: Inhibition of RET V804M mutant at 1 uM
Chain of Proto-oncogene tyrosine-protein kinase receptor Ret (Homo sapiens), P07949 [V804M] (P07949 whole entry V804M): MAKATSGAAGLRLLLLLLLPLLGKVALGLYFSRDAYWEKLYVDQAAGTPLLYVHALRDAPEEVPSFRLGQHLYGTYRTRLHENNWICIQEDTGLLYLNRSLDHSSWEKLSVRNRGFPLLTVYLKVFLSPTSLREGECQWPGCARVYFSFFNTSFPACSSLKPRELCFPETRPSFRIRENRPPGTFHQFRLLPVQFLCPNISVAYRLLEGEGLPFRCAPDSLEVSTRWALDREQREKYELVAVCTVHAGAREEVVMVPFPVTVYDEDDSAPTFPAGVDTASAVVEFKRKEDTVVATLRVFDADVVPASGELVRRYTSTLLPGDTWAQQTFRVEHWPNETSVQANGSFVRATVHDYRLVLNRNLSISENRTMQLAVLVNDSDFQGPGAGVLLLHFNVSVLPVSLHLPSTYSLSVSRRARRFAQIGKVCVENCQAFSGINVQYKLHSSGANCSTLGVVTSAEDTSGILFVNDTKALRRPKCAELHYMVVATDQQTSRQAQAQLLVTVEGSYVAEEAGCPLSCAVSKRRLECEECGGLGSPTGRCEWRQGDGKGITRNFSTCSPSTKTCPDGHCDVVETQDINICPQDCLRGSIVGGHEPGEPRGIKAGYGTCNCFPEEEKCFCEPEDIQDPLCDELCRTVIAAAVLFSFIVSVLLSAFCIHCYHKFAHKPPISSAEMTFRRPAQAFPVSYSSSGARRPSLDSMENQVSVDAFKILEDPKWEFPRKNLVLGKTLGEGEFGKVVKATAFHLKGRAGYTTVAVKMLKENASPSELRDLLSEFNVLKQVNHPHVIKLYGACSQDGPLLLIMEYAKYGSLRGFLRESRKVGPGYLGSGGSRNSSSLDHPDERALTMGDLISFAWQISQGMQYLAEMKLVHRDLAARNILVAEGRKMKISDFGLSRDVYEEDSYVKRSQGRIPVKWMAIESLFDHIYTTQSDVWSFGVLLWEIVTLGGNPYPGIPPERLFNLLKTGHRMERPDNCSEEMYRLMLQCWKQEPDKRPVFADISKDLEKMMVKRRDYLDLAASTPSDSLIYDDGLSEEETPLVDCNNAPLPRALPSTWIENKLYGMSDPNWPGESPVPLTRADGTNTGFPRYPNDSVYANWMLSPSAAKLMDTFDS

[5] = biological target: T1, Serine/threonine-protein kinase TAO1 (Homo sapiens) (UniProt Q7L7X3); assay: Inhibition of TAO1 at 1 uM
T1 sequence (whole entry): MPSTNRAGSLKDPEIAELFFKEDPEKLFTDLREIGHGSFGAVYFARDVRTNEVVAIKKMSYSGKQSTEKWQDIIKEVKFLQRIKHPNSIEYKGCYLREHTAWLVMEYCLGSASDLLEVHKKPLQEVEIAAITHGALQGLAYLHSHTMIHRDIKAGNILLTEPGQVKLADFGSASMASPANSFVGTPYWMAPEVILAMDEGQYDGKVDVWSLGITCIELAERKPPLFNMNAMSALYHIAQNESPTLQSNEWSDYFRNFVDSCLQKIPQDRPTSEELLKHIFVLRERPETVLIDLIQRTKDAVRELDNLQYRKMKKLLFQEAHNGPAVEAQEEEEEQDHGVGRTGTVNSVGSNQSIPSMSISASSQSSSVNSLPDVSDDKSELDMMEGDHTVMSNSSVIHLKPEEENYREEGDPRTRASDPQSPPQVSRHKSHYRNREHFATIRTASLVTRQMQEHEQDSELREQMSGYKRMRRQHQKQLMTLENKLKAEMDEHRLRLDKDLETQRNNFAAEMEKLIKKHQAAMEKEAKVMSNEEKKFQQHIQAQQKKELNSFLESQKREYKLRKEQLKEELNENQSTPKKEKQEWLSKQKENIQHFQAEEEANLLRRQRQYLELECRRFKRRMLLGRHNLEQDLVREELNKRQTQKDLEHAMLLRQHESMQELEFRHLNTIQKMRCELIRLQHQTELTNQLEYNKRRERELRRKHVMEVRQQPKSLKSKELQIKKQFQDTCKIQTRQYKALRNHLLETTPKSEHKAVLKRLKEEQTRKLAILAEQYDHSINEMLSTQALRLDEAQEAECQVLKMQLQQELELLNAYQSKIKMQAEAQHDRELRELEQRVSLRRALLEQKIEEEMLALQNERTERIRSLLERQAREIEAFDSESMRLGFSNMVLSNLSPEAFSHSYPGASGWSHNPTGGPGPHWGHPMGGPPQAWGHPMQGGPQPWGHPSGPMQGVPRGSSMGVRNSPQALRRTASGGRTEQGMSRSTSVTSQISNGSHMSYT

[6] = biological target: T2, Serine/threonine-protein kinase DCLK3 (Homo sapiens) (UniProt Q9C098); assay: Inhibition of DCAMKL3 at 1 uM
T2 sequence (whole entry): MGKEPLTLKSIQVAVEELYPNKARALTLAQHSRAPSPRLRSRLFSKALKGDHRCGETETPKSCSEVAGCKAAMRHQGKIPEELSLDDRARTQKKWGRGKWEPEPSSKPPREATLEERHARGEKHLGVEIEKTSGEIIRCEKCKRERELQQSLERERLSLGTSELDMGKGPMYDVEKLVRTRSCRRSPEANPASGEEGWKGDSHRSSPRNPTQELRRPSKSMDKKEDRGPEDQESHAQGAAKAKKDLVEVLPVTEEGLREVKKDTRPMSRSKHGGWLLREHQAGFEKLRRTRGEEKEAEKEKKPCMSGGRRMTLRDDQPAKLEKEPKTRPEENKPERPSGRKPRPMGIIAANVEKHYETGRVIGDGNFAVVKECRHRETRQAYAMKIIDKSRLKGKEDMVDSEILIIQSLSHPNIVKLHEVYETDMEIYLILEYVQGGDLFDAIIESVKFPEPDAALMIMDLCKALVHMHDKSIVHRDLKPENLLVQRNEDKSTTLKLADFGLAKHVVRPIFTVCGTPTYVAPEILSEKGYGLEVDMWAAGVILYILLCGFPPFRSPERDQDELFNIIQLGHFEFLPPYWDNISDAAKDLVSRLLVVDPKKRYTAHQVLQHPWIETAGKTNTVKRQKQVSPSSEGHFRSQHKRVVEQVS

[7] = test system: T3, Receptor-type tyrosine-protein kinase FLT3 (Homo sapiens), P36888 [D835Y]; assay: Inhibition of FLT3 D835Y mutant at 1 uM
T3 sequence (whole entry): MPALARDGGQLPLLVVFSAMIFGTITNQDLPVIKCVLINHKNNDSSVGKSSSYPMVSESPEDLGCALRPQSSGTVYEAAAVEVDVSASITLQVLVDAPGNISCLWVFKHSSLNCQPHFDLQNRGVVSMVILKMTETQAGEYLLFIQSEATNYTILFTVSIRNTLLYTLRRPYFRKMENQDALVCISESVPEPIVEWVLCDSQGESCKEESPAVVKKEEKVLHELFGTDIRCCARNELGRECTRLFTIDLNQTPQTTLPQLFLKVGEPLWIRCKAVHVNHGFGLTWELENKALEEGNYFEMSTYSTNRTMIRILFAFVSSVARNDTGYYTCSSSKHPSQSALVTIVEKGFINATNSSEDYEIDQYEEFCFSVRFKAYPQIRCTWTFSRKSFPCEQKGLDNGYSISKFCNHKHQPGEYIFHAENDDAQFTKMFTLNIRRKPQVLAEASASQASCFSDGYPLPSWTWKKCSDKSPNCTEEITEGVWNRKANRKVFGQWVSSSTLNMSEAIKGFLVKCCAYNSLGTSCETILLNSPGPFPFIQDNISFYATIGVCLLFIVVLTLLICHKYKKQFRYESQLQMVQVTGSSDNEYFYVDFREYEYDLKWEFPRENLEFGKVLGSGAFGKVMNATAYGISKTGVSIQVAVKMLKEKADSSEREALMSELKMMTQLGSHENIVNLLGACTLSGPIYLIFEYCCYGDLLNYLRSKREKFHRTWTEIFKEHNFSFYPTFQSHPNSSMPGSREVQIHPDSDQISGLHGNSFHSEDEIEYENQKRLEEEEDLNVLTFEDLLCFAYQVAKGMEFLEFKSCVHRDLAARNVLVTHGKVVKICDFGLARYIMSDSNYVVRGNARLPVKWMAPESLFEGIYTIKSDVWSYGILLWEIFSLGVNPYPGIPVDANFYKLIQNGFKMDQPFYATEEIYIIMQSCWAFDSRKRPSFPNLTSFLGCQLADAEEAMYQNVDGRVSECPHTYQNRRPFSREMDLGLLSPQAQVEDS
Method in brief: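 Single-concentration screen on the Ambit KINOMEscan platform, run against a panel of 250–400 kinases. Per-kinase inhibition was also summarized as S(90), the fraction of kinases inhibited by more than 90%.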

Chain of Mitogen-activated protein kinase 11 (Homo sapiens) (Q15759 whole entry): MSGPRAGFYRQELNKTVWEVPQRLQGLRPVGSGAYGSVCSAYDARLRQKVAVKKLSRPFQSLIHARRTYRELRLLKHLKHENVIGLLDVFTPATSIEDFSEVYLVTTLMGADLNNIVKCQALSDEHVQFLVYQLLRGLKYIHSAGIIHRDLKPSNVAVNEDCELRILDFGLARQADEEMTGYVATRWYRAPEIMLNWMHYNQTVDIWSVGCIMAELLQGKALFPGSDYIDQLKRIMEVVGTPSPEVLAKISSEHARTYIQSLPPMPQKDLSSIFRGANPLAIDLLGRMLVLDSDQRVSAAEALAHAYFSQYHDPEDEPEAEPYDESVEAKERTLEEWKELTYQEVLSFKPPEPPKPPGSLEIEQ

SMILES	inhibition [1] [%]	inhibition [2] [%]	inhibition [3] [%]	inhibition [4] [%]	inhibition [5] [%]	inhibition [6] [%]	inhibition [7] [%]
CC(=O)N1CCN(c2cc(-c3cnc4c(c3)N(Cc3cc(Cl)ccc3C(F)(F)F)CCN4)ccn2)CC1	< 50	< 50	< 50	< 50	< 50	92	87
O=C(O)c1ccc(-c2cnc3c(c2)N(Cc2cc(Cl)ccc2C(F)(F)F)CCN3)cc1	< 50		< 50				< 50
O=C(c1ccc(-c2cnc3c(c2)N(Cc2cc(Cl)ccc2C(F)(F)F)CCN3)cc1)N1CCCCC1	< 50		< 50				< 50
CN1CCN(c2ccc(-c3cnc4c(c3)N(Cc3cc(Cl)ccc3C(F)(F)F)CCN4)cn2)CC1	< 50	< 50	< 50	< 50	< 50	75	85
COC1CCN(C(=O)c2ccc(-c3cnc4c(c3)N(Cc3cc(Cl)ccc3C(F)(F)F)CCN4)cc2)CC1	< 50		< 50				66.7
FC(F)(F)c1ccc(Cl)cc1CN1CCNc2ncc(-c3ccnc(N4CCNCC4)c3)cc21	< 50	< 50	< 50	76	< 50	99	93
O=C(c1ccc(-c2cnc3c(c2)N(Cc2cc(Cl)ccc2C(F)(F)F)CCN3)cc1)N1CCC(N2CCCC2)CC1	< 50		< 50				75.5

Now from value to compound:

inhibition [1] [%]	inhibition [2] [%]	inhibition [3] [%]	inhibition [4] [%]	inhibition [5] [%]	inhibition [6] [%]	inhibition [7] [%]	SMILES
< 50	< 50	< 50	< 50	< 50	89	80.8	CN1CCN(c2ccc(-c3cnc4c(c3)N(Cc3cc(F)ccc3F)CCN4)cn2)CC1
< 50	< 50	< 50	< 50	< 50	84	87	CN1CCN(c2ccc(-c3cnc4c(c3)N(Cc3cc(Cl)ccc3Cl)CCN4)cn2)CC1
< 50	< 50	< 50	< 50	< 50	< 50	< 50	CN1CCN(c2ccc(-c3cnc4c(c3)N(Cc3c(F)ccc(F)c3Cl)CCN4)cn2)CC1
